Data from ChEMBL document CHEMBL1177882, “Novel bisstyryl derivatives of bakuchiol: targeting oral cavity pathogens” (2010).
In brackets after ≈: the same amount, converted by molar mass. Activity calls are given as the source filed them. No cut-off for these calls is given here.

Key:
Streptococcus mutans [1] = experiment: Antibacterial activity against Streptococcus mutans ATCC 25175 after 48 hrs by broth microdilution method; assay type: functional; details: ATCC 25175, 48 h
Actinomyces viscosus [2] = experiment: Antibacterial activity against Actinomyces viscosus ATCC 15987 after 48 hrs by broth microdilution method; assay type: functional; details: ATCC 15987, 48 h
Streptococcus sanguinis [3] = experiment: Antibacterial activity against Streptococcus sanguinis ATCC 10556 after 48 hrs by broth microdilution method; assay type: functional; details: ATCC 10556, 48 h
Fusobacterium nucleatum [4] = experiment: Antibacterial activity against Fusobacterium nucleatum ATCC 10953 after 48 hrs by broth microdilution method; assay type: functional; details: ATCC 10953, 48 h
Method in brief: (§1)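 Broth microdilution MIC for obligate anaerobes, run in their growth media (Wilkins–Chalgren for F. nucleatum and P. intermedia; supplemented Todd Hewitt broth for P. gingivalis). Inoculum suspended in Brucella broth, final 5 × 10^6 cfu/ml. Twofold dilutions, final 0.12–128 µg/ml. Incubated anaerobically (90% N2/5% H2/5% CO2) at 37 °C for 48 h; MIC is the lowest concentration without turbidity.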

Prevotella intermedia [5] = experiment: Antibacterial activity against Prevotella intermedia ATCC 25611 after 48 hrs by broth microdilution method; assay type: functional; details: ATCC 25611, 48 h; method in brief: as §1
Porphyromonas gingivalis [6] = experiment: Antibacterial activity against Porphyromonas gingivalis ATCC 33277 after 48 hrs by broth microdilution method; assay type: functional; details: ATCC 33277, 48 h; method in brief: as §1
Streptococcus mutans [7] = experiment: Antibacterial activity against Streptococcus mutans ATCC 25175 assessed as inhibition of biofilm formation after 18 hrs; assay type: functional
Method in brief: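 Single-species S. mutans biofilm grown in flat-bottom polystyrene wells, BHI with 2% sucrose, 6 × 10^7 cfu/ml final, compound twofold 0.12–128 µg/ml, 18 h at 37 °C in 5% CO2. Wells rinsed with PBS pH 7.2, methanol-fixed, stained with 0.1% crystal violet, eluted in 95% ethanol, A595 read. % inhibition relative to untreated control; MBIC50 is the lowest concentration giving ≥50% inhibition.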

Streptococcus mutans [8] = experiment: Antibacterial activity against Streptococcus mutans ATCC 25175 after 24 hrs by broth microdilution method; details: ATCC 25175, 24 h
Actinomyces viscosus [9] = experiment: Antibacterial activity against Actinomyces viscosus ATCC 15987 after 24 hrs by broth microdilution method; details: ATCC 15987, 24 h
Streptococcus sanguinis [10] = experiment: Antibacterial activity against Streptococcus sanguinis ATCC 10556 after 24 hrs by broth microdilution method; details: ATCC 10556, 24 h
Streptococcus mutans [11] = experiment: Antibacterial activity against Streptococcus mutans ATCC 25175 assessed as decrease in cell viability at 2 time MIC after 60 mins by serial dilution method relative to control; assay type: functional
Method in brief: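 S. mutans suspension from an 18 h culture (~1 × 10^9 cfu/ml) diluted 1:20 into phosphate buffer containing compound at 2 × MIC. Incubated 60 min at 37 °C, then serially diluted in saline and plated on BHI agar. Colonies counted after 48 h at 37 °C in 5% CO2; viability given as CFU/ml relative to untreated cells.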

Streptococcus mutans [12] = experiment: Antibacterial activity against Streptococcus mutans ATCC 25175 assessed as increase of cell membrane permeability at 2 time MIC after 60 mins propidium iodide staining by flow cytometry; assay type: functional, organism-based
Method in brief: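 Overnight BHI culture of S. mutans washed into 50 mmol/l sodium phosphate pH 7.1 (~1 × 10^9 cfu/ml), diluted 1:20 into buffer with compound at 2 × MIC. Incubated 60 min at room temperature; aliquots diluted in buffer and stained with propidium iodide at 10 µg/ml final on ice. The percentage of PI-stained cells was measured by flow cytometry.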

Streptococcus mutans [13] = experiment: Antibacterial activity against Streptococcus mutans ATCC 25175 assessed as 280 nm absorbing material release at 2 time MIC after 60 mins by spectrophotometric analysis; assay type: functional, organism-based
Method in brief: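 S. mutans prepared in 50 mmol/l phosphate pH 7.1 (~1 × 10^9 cfu/ml) was exposed to compound at 2 × MIC for 60 min at 37 °C. Supernatant taken after centrifugation (10,000 g, 10 min) and read at A280. Release is expressed as % of a total-release control made by lysozyme treatment (100 µg/ml, 60 min, 37 °C) plus sonication.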

Fusobacterium nucleatum [14] = experiment: Ratio of compound MIC to bakuchiol MIC for sFusobacterium nucleatum ATCC 10953; assay type: functional
Porphyromonas gingivalis [15] = experiment: Ratio of compound MIC to bakuchiol MIC for Porphyromonas gingivalis ATCC 33277; assay type: functional
Streptococcus mutans [16] = experiment: Ratio of compound MIC to bakuchiol MIC for Streptococcus mutans ATCC 25175; assay type: functional
Actinomyces viscosus [17] = experiment: Ratio of compound MIC to bakuchiol MIC for Actinomyces viscosus ATCC 15987; assay type: functional
Streptococcus sanguinis [18] = experiment: Ratio of compound MIC to bakuchiol MIC for Streptococcus sanguinis ATCC 10556; assay type: functional
Prevotella intermedia [19] = experiment: Ratio of compound MIC to bakuchiol MIC for Prevotella intermedia ATCC 25611; assay type: functional

Structure (SMILES) | MBC (Streptococcus mutans [1]) | MBC (Actinomyces viscosus [2]) | MBC (Streptococcus sanguinis [3]) | MBC (Fusobacterium nucleatum [4]) | MIC (Fusobacterium nucleatum [4]) | MBC (Prevotella intermedia [5]) | MIC (Prevotella intermedia [5]) | MBC (Porphyromonas gingivalis [6]) | MIC (Porphyromonas gingivalis [6]) | MBIC50 (Streptococcus mutans [7]) | MIC (Streptococcus mutans [8]) | MIC (Actinomyces viscosus [9]) | MIC (Streptococcus sanguinis [10]) | Activity (Streptococcus mutans [11]) | Activity (Streptococcus mutans [12]) | Activity (Streptococcus mutans [13]) | other results
CC[C@](C)(CCCC(C)C)CCc1ccc(O)cc1 | 4 µg/mL (≈ 15.2 µM) | 4 µg/mL (≈ 15.2 µM) | 2 µg/mL (≈ 7.62 µM) | > 128 µg/mL | > 128 µg/mL | 4 µg/mL (≈ 15.2 µM) | 2 µg/mL (≈ 7.62 µM) | 2 µg/mL (≈ 7.62 µM) | 1 µg/mL (≈ 3.81 µM) | 4 µg/mL | 2 µg/mL (≈ 7.62 µM) | 2 µg/mL (≈ 7.62 µM) | 1 µg/mL (≈ 3.81 µM) |  |  |  | 
C=C[C@@](C)(/C=C/c1ccc(O)c([N+](=O)[O-])c1)CCC=C(C)C | 128 µg/mL (≈ 425 µM) | > 128 µg/mL | > 128 µg/mL | > 128 µg/mL | > 128 µg/mL | 128 µg/mL (≈ 425 µM) | 64 µg/mL (≈ 212 µM) | 32 µg/mL (≈ 106 µM) | 32 µg/mL (≈ 106 µM) |  | 64 µg/mL (≈ 212 µM) | 128 µg/mL (≈ 425 µM) | 128 µg/mL (≈ 425 µM) |  |  |  | 
CC(C)=CCCC(C)(/C=C/c1ccc(O)cc1)/C=C/c1ccc(O)cc1 | 1 µg/mL (≈ 2.87 µM) | 1 µg/mL (≈ 2.87 µM) | 1 µg/mL (≈ 2.87 µM) | > 128 µg/mL | > 128 µg/mL | 1 µg/mL (≈ 2.87 µM) | 0.25 µg/mL (≈ 0.717 µM) | 1 µg/mL (≈ 2.87 µM) | 0.25 µg/mL (≈ 0.717 µM) | 1 µg/mL | 0.5 µg/mL (≈ 1.43 µM) | 0.5 µg/mL (≈ 1.43 µM) | 0.25 µg/mL (≈ 0.717 µM) | >80% | Active | Active | 
COc1ccc(/C=C/[C@@](C)(/C=C/c2ccc(O)cc2)CCC=C(C)C)cc1C=O | 16 µg/mL (≈ 41 µM) | 32 µg/mL (≈ 81.9 µM) | 32 µg/mL (≈ 81.9 µM) | > 128 µg/mL | > 128 µg/mL | 32 µg/mL (≈ 81.9 µM) | 16 µg/mL (≈ 41 µM) | 2 µg/mL (≈ 5.12 µM) | 2 µg/mL (≈ 5.12 µM) |  | 16 µg/mL (≈ 41 µM) | 16 µg/mL (≈ 41 µM) | 16 µg/mL (≈ 41 µM) |  |  |  | 
C=C[C@@](C)(/C=C/c1ccc(O)cc1)CCC=C(C)C [BAKUCHIOL] | 2 µg/mL (≈ 7.8 µM) | 2 µg/mL (≈ 7.8 µM) | 2 µg/mL (≈ 7.8 µM) | 64 µg/mL (≈ 250 µM) | 32 µg/mL (≈ 125 µM) | 2 µg/mL (≈ 7.8 µM) | 1 µg/mL (≈ 3.9 µM) | 1 µg/mL (≈ 3.9 µM) | 1 µg/mL (≈ 3.9 µM) | 4 µg/mL | 1 µg/mL (≈ 3.9 µM) | 1 µg/mL (≈ 3.9 µM) | 1 µg/mL (≈ 3.9 µM) | >80% | Active | Active | 
COc1ccc(/C=C/[C@@](C)(/C=C/c2ccc(O)cc2)CCC=C(C)C)cc1CO | 4 µg/mL (≈ 10.2 µM) | 8 µg/mL (≈ 20.4 µM) | 8 µg/mL (≈ 20.4 µM) | > 128 µg/mL | > 128 µg/mL | 4 µg/mL (≈ 10.2 µM) | 2 µg/mL (≈ 5.1 µM) | 4 µg/mL (≈ 10.2 µM) | 2 µg/mL (≈ 5.1 µM) | 8 µg/mL | 4 µg/mL (≈ 10.2 µM) | 4 µg/mL (≈ 10.2 µM) | 4 µg/mL (≈ 10.2 µM) |  |  |  | 
COc1ccc(/C=C/[C@@](C)(/C=C/c2ccc(O)cc2)CCC=C(C)C)cc1 | 2 µg/mL (≈ 5.52 µM) | 2 µg/mL (≈ 5.52 µM) | 2 µg/mL (≈ 5.52 µM) | 8 µg/mL (≈ 22.1 µM) | 8 µg/mL (≈ 22.1 µM) | 4 µg/mL (≈ 11 µM) | 2 µg/mL (≈ 5.52 µM) | 1 µg/mL (≈ 2.76 µM) | 0.5 µg/mL (≈ 1.38 µM) | 2 µg/mL | 1 µg/mL (≈ 2.76 µM) | 2 µg/mL (≈ 5.52 µM) | 2 µg/mL (≈ 5.52 µM) | >80% | Active | Active | Ratio (Fusobacterium nucleatum [14]): 0.25; Ratio (Porphyromonas gingivalis [15]): 2; Ratio (Streptococcus mutans [16]): 2; Ratio (Actinomyces viscosus [17]): 2; Ratio (Streptococcus sanguinis [18]): 2; Ratio (Prevotella intermedia [19]): 2
COc1ccc(/C=C/[C@](C)(/C=C/c2ccc(O)cc2)CCC=C(C)C)cc1 | 1 µg/mL (≈ 2.76 µM) | 1 µg/mL (≈ 2.76 µM) | 1 µg/mL (≈ 2.76 µM) | 32 µg/mL (≈ 88.3 µM) | 16 µg/mL (≈ 44.1 µM) | 1 µg/mL (≈ 2.76 µM) | 0.5 µg/mL (≈ 1.38 µM) | 0.5 µg/mL (≈ 1.38 µM) | 0.25 µg/mL (≈ 0.69 µM) | 1 µg/mL | 0.5 µg/mL (≈ 1.38 µM) | 0.5 µg/mL (≈ 1.38 µM) | 0.5 µg/mL (≈ 1.38 µM) | >80% | Active | Active | Ratio (Fusobacterium nucleatum [14]): 2; Ratio (Porphyromonas gingivalis [15]): 2; Ratio (Streptococcus mutans [16]): 2; Ratio (Actinomyces viscosus [17]): 2; Ratio (Streptococcus sanguinis [18]): 2; Ratio (Prevotella intermedia [19]): 2
